The target of assay [1] is T1, Alpha-1A adrenergic receptor (Homo sapiens, UniProt P35348).
T1 sequence (P35348 whole entry): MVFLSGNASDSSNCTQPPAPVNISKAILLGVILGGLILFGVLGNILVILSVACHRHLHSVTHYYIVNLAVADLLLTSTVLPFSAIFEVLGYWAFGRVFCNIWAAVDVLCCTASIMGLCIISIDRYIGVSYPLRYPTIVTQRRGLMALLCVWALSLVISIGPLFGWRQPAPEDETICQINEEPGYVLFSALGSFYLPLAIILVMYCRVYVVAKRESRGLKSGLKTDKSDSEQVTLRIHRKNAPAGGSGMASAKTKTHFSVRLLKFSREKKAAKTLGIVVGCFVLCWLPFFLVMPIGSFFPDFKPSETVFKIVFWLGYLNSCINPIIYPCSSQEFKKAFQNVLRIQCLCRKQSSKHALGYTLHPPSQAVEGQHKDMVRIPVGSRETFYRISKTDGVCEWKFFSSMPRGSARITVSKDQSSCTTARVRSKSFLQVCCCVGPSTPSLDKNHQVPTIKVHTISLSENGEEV
The assay can be described thus: Displacement of [3H]-Prazosin from human recombinant adrenergic alpha1A receptor expressed in cells after 90 mins by microbeta scintillation counting method. It is filed as cell-based. In outline:
(§1)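 Radioligand binding was run by the NIMH Psychoactive Drug Screening Program. Compounds were first screened at 10 μM. Those giving ≥50% binding were taken to full competition curves. Ki is reported as pKi from a sigmoidal curve fit of triplicate measurements in a single experiment; the error is the curve-fit error.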

The target of assay [2] is T2, Alpha-2C adrenergic receptor (Homo sapiens, UniProt P18825).
T2 sequence (P18825 whole entry): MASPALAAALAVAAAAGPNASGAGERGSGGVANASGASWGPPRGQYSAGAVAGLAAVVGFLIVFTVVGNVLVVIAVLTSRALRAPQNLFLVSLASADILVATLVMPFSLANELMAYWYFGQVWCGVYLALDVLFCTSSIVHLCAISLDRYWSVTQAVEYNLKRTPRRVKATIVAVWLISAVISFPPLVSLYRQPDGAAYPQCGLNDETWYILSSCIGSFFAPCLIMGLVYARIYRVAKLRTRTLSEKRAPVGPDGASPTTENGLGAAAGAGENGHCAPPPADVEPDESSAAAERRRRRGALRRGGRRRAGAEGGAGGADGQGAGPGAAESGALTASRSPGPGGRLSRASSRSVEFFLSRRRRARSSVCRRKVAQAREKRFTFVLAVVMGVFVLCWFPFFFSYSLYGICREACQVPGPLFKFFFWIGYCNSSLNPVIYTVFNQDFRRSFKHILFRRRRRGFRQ
Nature of the assay: Displacement of [3H]-Rauwolscine from human recombinant adrenergic Alpha2C receptor expressed in stable MDCK cells after 90 mins by microbeta scintillation counting method. Format: cell-based. Put shortly:
as §1

Assay [3] concerns the target Beta-2 adrenergic receptor (Homo sapiens, UniProt P07550). Nature of the assay: Displacement of [3H]-CGP12177 from human recombinant adrenergic Beta2 receptor expressed in Flp-In HEK cells after 90 mins by microbeta scintillation counting method. It is filed as cell-based. In outline: (§2)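 Radioligand binding run by the NIMH Psychoactive Drug Screening Program. […] Otherwise Ki comes from sigmoidal curve fits of triplicate measurements in a single experiment, or is averaged over repeated experiments each run in triplicate.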

Assay [4] has as its target T3, D(3) dopamine receptor (Homo sapiens, UniProt P35462). The assay can be described thus: Displacement of [3H]-N-methylspiperone from human recombinant dopamine D3 receptor expressed in HEKT cells after 90 mins by microbeta scintillation counting method. Format: cell-based. Put shortly:
(§3)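 Radioligand binding run by the NIMH Psychoactive Drug Screening Program. Otherwise Ki comes from sigmoidal curve fits of triplicate measurements in a single experiment, or is averaged over repeated experiments each run in triplicate.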

Assay [5] addresses Histamine H1 receptor (Homo sapiens, UniProt P35367). Nature of the assay: Displacement of [3H]-Pyrilamine from human recombinant histamine H1 receptor expressed in stable HEK cells after 90 mins by microbeta scintillation counting method. Format: cell-based. Put shortly:
as §1

The target of assay [6] is Kappa-type opioid receptor (Homo sapiens, UniProt P41145). The assay can be described thus: Displacement of [3H]-U69593 from human recombinant KOR receptor expressed in stable HEK cells after 90 mins by microbeta scintillation counting method. It is filed as cell-based. In outline:
as §1

Assay [7] addresses Mu-type opioid receptor (Homo sapiens, UniProt P35372). Nature of the assay: Displacement of [3H]-DAMGO from human recombinant MOR receptor expressed in stable HEK cells after 90 mins by microbeta scintillation counting method. It is filed as cell-based. In outline: as §2
The nature of assay [8]: Displacement of [3H]-PK11195 from PBR receptor in rat brain after 90 mins by microbeta scintillation counting method. Format: tissue-based. In outline:
as §3

The target of assay [9] is 5-hydroxytryptamine receptor 1E (Homo sapiens, UniProt P28566). The assay can be described thus: Displacement of [3H]-HT from human recombinant 5-HT1E receptor expressed in stable HEK cells at 10 uM after 90 mins by microbeta scintillation counting method relative to control. Format: cell-based. In outline:
as §2

For assay [10], the target named is Beta-3 adrenergic receptor (Homo sapiens, UniProt P13945). Nature of the assay: Displacement of [3H]-CGP12177 from human recombinant adrenergic Beta3 receptor expressed in Flp-In HEK cells at 10 uM after 90 mins by microbeta scintillation counting method relative to control. It is filed as cell-based. In outline:
as §2

The target in assay [11] is T3, D(3) dopamine receptor. Nature of the assay: Displacement of [3H]-N-methylspiperone from human recombinant dopamine D3 receptor expressed in HEKT cells at 10 uM after 90 mins by microbeta scintillation counting method relative to control. It is filed as cell-based. Put shortly: as §2
Assay [12] addresses T4, D(4) dopamine receptor (Homo sapiens) (UniProt P21917).
T4 sequence (whole entry): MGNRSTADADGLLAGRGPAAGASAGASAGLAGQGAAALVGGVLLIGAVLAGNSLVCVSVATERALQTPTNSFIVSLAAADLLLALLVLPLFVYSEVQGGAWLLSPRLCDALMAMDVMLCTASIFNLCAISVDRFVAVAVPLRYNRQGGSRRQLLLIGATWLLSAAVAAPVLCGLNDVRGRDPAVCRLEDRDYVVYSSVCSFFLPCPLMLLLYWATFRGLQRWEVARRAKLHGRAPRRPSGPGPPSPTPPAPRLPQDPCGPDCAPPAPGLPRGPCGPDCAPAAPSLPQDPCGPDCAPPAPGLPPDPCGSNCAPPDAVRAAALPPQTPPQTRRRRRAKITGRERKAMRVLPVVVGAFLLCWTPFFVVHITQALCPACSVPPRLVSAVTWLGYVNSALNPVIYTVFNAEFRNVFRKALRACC
The assay can be described thus: Displacement of [3H]-methylspiperone from human recombinant dopamine D4 receptor expressed in Stable HEK cells at 10 uM after 90 mins by microbeta scintillation counting method relative to control. It is filed as cell-based.

Assay [13] addresses GABA-A receptor; anion channel (Rattus norvegicus) (UniProt O09028+P15431+P18506+P18508+P19969+P20236+P23574+P23576+P28471+P28473+P30191+P62813+P63079+P63138+Q91ZM7+Q9ES14). The assay can be described thus: Displacement of [3H]-Muscimol from GABAA receptor in rat brain at 10 uM incubated for 90 mins by microbeta scintillation counting method relative to control. It is filed as tissue-based. Put shortly:
as §2

In assay [14] the target is Delta-type opioid receptor (Homo sapiens, UniProt P41143). The assay can be described thus: Displacement of [3H]-DADLE from human recombinant DOR receptor expressed in stable HEK cells at 10 uM after 90 mins by microbeta scintillation counting method relative to control. Format: cell-based. In outline:
as §2

Chain of Beta-3 adrenergic receptor (P13945 whole entry, looked up): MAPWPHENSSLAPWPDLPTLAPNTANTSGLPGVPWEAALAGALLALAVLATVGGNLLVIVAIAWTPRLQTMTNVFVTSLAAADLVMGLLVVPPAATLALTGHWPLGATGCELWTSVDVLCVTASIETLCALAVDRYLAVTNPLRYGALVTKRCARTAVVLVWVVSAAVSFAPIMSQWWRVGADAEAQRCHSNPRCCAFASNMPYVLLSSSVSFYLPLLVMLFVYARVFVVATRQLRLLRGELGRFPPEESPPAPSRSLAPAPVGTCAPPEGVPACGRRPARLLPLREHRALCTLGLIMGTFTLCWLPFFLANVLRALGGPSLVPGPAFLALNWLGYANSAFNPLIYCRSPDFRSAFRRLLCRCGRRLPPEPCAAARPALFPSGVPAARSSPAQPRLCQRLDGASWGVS
Chain of Beta-2 adrenergic receptor (P07550 whole entry): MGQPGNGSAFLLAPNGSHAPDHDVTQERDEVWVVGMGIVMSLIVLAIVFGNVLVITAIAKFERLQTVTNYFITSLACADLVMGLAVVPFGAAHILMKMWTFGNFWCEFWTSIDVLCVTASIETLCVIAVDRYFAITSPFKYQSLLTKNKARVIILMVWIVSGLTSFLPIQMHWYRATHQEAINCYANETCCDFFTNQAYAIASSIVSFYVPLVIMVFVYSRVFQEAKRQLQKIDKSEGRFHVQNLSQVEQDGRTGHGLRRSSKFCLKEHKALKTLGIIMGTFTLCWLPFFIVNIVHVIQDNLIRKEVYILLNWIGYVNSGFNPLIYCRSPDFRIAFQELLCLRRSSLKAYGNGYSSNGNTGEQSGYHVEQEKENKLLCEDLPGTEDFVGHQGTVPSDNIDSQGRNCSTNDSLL
Chain of Mu-type opioid receptor (P35372 whole entry): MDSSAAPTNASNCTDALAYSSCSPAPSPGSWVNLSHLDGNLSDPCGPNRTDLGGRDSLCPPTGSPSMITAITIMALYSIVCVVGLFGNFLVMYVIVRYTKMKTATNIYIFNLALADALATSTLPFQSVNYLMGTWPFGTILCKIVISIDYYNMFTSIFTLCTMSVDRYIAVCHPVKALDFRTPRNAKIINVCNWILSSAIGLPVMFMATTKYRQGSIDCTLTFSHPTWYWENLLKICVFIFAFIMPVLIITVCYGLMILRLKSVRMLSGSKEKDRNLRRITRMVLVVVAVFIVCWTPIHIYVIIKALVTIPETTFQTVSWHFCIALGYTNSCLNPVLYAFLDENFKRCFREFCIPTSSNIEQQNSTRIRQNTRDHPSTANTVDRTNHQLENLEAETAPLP
Chain of 5-hydroxytryptamine receptor 1E (P28566 whole entry): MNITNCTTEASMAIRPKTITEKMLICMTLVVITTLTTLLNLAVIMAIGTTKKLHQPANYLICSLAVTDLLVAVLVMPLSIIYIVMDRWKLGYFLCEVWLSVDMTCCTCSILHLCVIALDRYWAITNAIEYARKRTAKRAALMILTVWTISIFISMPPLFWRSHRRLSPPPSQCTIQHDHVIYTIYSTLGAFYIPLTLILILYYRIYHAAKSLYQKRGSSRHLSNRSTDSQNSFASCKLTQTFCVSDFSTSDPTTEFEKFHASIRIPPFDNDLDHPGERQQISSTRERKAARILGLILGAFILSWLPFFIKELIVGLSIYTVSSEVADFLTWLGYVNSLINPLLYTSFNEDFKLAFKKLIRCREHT
Chain of Delta-type opioid receptor (P41143 whole entry): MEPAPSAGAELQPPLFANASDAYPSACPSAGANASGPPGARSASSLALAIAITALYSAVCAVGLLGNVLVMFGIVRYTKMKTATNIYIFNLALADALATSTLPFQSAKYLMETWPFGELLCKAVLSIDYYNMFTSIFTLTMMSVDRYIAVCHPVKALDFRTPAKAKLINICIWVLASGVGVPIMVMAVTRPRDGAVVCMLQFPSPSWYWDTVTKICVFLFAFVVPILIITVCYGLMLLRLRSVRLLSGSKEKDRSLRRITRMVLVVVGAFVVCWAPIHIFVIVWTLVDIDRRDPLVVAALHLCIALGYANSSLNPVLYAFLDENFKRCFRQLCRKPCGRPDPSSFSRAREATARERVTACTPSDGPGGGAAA
Chain of Histamine H1 receptor (P35367 whole entry): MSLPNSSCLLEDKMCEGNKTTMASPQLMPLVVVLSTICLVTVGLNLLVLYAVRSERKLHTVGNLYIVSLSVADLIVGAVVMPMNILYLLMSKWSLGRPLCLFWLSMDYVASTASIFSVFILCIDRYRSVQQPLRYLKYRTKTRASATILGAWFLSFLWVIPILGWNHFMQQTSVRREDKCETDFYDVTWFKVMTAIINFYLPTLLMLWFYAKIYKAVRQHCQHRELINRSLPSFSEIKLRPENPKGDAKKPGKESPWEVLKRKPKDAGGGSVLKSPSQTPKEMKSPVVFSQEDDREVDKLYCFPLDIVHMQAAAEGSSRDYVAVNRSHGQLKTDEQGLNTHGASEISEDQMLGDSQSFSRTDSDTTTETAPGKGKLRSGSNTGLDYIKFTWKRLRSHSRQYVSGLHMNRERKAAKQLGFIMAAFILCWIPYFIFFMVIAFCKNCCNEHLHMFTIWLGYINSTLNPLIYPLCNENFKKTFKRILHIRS
T3 sequence (P35462 whole entry): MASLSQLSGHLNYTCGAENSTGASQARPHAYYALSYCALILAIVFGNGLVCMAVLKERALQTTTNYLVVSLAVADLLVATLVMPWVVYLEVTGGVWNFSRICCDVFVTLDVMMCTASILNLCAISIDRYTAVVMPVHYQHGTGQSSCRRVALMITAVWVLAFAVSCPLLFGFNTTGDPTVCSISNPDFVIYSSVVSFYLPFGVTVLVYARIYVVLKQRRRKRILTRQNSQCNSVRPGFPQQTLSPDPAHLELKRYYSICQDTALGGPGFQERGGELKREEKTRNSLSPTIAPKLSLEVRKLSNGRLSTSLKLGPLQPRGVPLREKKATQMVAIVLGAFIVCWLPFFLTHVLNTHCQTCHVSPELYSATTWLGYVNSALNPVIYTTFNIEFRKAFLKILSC
Chain of Kappa-type opioid receptor (P41145 whole entry): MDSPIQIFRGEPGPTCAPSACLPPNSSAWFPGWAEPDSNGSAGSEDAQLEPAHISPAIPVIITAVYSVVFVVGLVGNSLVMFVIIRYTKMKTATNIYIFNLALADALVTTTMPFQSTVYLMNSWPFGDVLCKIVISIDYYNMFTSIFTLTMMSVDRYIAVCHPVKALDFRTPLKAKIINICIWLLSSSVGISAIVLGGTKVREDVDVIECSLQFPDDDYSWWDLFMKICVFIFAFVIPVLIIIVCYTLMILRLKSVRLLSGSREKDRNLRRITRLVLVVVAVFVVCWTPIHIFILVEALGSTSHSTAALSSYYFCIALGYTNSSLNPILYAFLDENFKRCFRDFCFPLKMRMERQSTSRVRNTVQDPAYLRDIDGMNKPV

With `COc1cc(OC)c2c(c1)OC[C@@]1(C)NCC[C@@H]21` (racemic), the inhibitory constant (Ki) in assay [1] was above 10 µM; in assay [2], above 10 µM; in assay [3], 0.575 µM; in assay [4] it was above 10 µM; in assay [5], above 10 µM; in [6] it was above 10 µM. For the same compound, the Ki in assay [7] was above 10 µM. The pKi in assay [8] is on record as below 5. Further, the inhibition in [9], in [10], in assay [11], in [12], in assay [13] and in assay [14] was below 50% throughout.
In the case of `C[C@@]12CN(c3ccccc3)c3ccccc3[C@@H]1CCN2` (racemic), the Ki is above 10 µM in assay [1]; 1 µM in assay [2]; above 10 µM in assay [3]; above 10 µM in assay [5]; above 10 µM in [6]; above 10 µM in [7].
Regarding `CC[C@H]1c2cc(OC)ccc2CC[C@@]1(C)N` (racemic), the Ki in [1] was above 10 µM; in assay [2], above 10 µM; in assay [3], 5.01 µM; in [4], above 10 µM; in assay [5], 3.16 µM; in assay [6], 0.316 µM. The Ki in [7] was 2 µM. Also, the pKi in assay [8] is recorded as below 5. Also, the inhibition in assay [9], in [10], in assay [11], in assay [12], in assay [13] and in assay [14] was below 50% throughout.
As for `CC[C@H]1c2cc(C)ccc2OC[C@@]1(C)N` (racemic), the Ki in assay [1], in assay [2], in [3], in assay [4], in assay [5] and in assay [6] was above 10 µM in each case. For the same compound, in [7], the Ki is above 10 µM. Further, the pKi in assay [8] is reported as below 5. The inhibition in [9], in assay [10], in assay [11], in assay [12], in assay [13] and in assay [14] was below 50% throughout.
On to `CC[C@H]1c2ccccc2N(c2ccccc2)C[C@@]1(C)N` (racemic), for which the Ki is 1.58 µM in assay [1]; above 10 µM in assay [2]; above 10 µM in [3]; above 10 µM in assay [5]; above 10 µM in assay [6]; above 10 µM in assay [7].

(Values after ChEMBL document CHEMBL4304834, “3-Amino-chromanes and Tetrahydroquinolines as Selective 5-HT2B, 5-HT7, or σ1 Receptor Ligands” (ACS Med Chem Lett, 2019).)
